The source made the active and inactive calls. No cut-off for these calls is given here.
Assays:
Staphylococcus aureus [1] = test: Antibacterial activity against Staphylococcus aureus incubated for 24 hrs; assay type: functional
Outline: (§1)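 Broth microdilution: 6 h cultures diluted to ~10^5 CFU/mL in medium; compounds 2-fold serially diluted in water, mixed 1:3 with bacterial suspension. Incubated 24 h, 37 °C; OD600 read. MIC = concentration with OD similar to medium-only control. Triplicate wells, experiments repeated at least twice.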

Escherichia coli [2] = test: Antibacterial activity against Escherichia coli incubated for 24 hrs; assay type: functional; outline: as §1
Staphylococcus aureus [3] = test: Antibacterial activity against methicillin-resistant Staphylococcus aureus incubated for 24 hrs; assay type: functional
Outline: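 MRSA (ATCC 33591) from a 6 h culture (~10^9 CFU/mL), diluted to ~10^5 CFU/mL in medium. Compounds in water, 2-fold serial dilutions, combined with the bacteria at 1:3 by volume and incubated 24 h at 37 °C. OD600 read. MIC is the lowest concentration whose OD matches the media-only control. Triplicate wells; experiments repeated at least twice.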

[4] = Induction of hemolysis in human RBC incubated for 1 hr; assay type: cell-based, Erythrocyte; conditions: red blood cells
Outline: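 Washed human RBCs from heparinized blood, 5 vol% in PBS, mixed 3:1 with serially diluted compounds; 1 h at 37 °C. Centrifuged; supernatant A540 read. Hemolysis % = (A−A0)/(Atotal−A0)×100, with water as 0% and 0.1 vol% Triton X-100 as full lysis.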

[5] = Selectivity index, ratio of HC50 for induction of hemolysis in human RBC to MIC for Staphylococcus aureus
[6] = Selectivity index, ratio of HC50 for induction of hemolysis in human RBC to MIC for Escherichia coli
Staphylococcus aureus [7] = test: Induction of membrane depolarization in Staphylococcus aureus at 32 ug/ml after 0 to 20 mins by […] dye based assay; assay type: functional
Outline: (§2)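 Membrane-potential dye DiSC3(5) taken up by S. aureus or E. coli; depolarization followed as rise in dye fluorescence after adding compounds at 32 µg/mL.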

Escherichia coli [8] = test: Induction of membrane depolarization in Escherichia coli at 32 ug/ml after 0 to 20 mins by […] dye based assay; assay type: functional; outline: as §2
Staphylococcus aureus [9] = test: Induction of membrane permeabilization in Staphylococcus aureus at 32 ug/ml after 0 to 20 mins by propidium iodide dye based assay; assay type: functional
Outline: (§3)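 Membrane permeabilization of S. aureus or E. coli followed as increase in propidium iodide fluorescence after adding compounds at 32 µg/mL.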

Escherichia coli [10] = test: Induction of membrane permeabilization in Escherichia coli at 32 ug/ml after 0 to 20 mins by propidium iodide dye based assay; assay type: functional; outline: as §3
Staphylococcus aureus [11] = test: Induction of biofilm disruption in Staphylococcus aureus after 24 hrs by confocal laser-scanning microscopy; assay type: functional
Outline: (§4)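 Biofilms grown on glass coverslips from ~10^5 CFU/mL: S. aureus in nutrient medium + 1% glucose + 1% NaCl, 24 h; E. coli in M9 + 0.5% glycerol + 0.02% casamino acid, 72 h; stationary, 37 °C. After PBS wash, treated 24 h at 37 °C with 32 µg/mL in the same medium; media-only control. Stained with SYTO 9 (5 µM), imaged by confocal microscopy.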

Escherichia coli [12] = test: Induction of biofilm disruption in Escherichia coli after 24 hrs by confocal laser-scanning microscopy; assay type: functional; outline: as §4
[13] = Toxicity in HEK293 cells assessed as induction of cell death at 32 ug/ml incubated for 24 hrs by calcein AM and propidium iodide dye based fluorescence microscopy; conditions: human, hek293, 24 h
Outline: (§5)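 HEK 293 cells seeded ~10^4 cells/well, treated with compounds for 24 h (16, 32 or 64 µg/mL); 0.1% Triton X positive, untreated negative control. Stained with calcein AM (2 µM) and PI (4.5 µM) 15 min at 37 °C, 5% CO2; imaged by fluorescence microscopy, 20X objective.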

[14] = Toxicity in HEK293 cells assessed as induction of cell death at 64 ug/ml incubated for 24 hrs by calcein AM and propidium iodide dye based fluorescence microscopy; conditions: human, hek293, 24 h; outline: as §5
[15] = Toxicity in HEK293 cells assessed as cell density level at 16 ug/ml incubated for 24 hrs by calcein AM and propidium iodide dye based fluorescence microscopy; conditions: human, hek293, 24 h; outline: as §5
[16] = Induction of membrane hydration changes in Laurdan dye containing DPPG:DPPE (88:12) liposomes assessed as reduction in general polarization at 25 to 100 ug/ml by luminescence spectrometry; assay type: physicochemical
Outline: (§6)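 Liposomes of 0.5 mM DPPG:DPPE (88:12) or 0.5 mM DPPC with Laurdan (lipid:dye 100:1), hydrated in PBS pH 7.4, 10 freeze–thaw cycles, sonicated 15 min at 70 °C. Compounds added in PBS (lipid:compound 7.4:1), tested at 25, 50, 100 µg/mL; emission at 440 and 490 nm (ex 350 nm), 37 °C. GP = (I440−I490)/(I440+I490).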

[17] = Induction of membrane hydration changes in Laurdan dye containing DPPC liposomes assessed as reduction in general polarization at 25 to 100 ug/ml by luminescence spectrometry; assay type: physicochemical; outline: as §6
Mus musculus [18] = test: Toxicity in topically dosed mouse assessed as induction of skin darkening at 200 mg/kg after 14 days by OECD425 guidelines based method; assay type: organism-based; conditions: in vivo, topical_or_ocular, 336 h
Mus musculus [19] = test: Toxicity in topically dosed mouse assessed as induction of less fur appearance at 200 mg/kg after 14 days by OECD425 guidelines based method; assay type: organism-based; conditions: in vivo, topical_or_ocular, 336 h
[20] = Toxicity in HEK293 cells assessed as partial induction of cell death at 32 ug/ml incubated for 24 hrs by calcein AM and propidium iodide dye based fluorescence microscopy; conditions: human, hek293, 24 h; outline: as §5

SMILES | MIC (Staphylococcus aureus [1]) [mg/L] | MIC (Escherichia coli [2]) [mg/L] | MIC (Staphylococcus aureus [3]) [mg/L] | HC50 at 1 h [4] [µg/mL] | Selectivity Index [5] | Selectivity Index [6] | Activity (Staphylococcus aureus [7]) | Activity (Escherichia coli [8]) | Activity (Staphylococcus aureus [9]) | Activity (Escherichia coli [10]) | MBEC (Staphylococcus aureus [11]) | MBEC (Escherichia coli [12]) | Activity [13] | Activity [14] | Activity [15] | Activity [16] | Activity [17] | Activity (Mus musculus [18]) | Activity (Mus musculus [19]) | Activity [20]
CCCCCCNC(=O)C[N+](C)(C)CC[N+](C)(C)CC(=O)NCCCCCC.[Br-].[Br-] | 125 | 250 | 250 | > 1000 |  |  |  |  |  |  |  |  |  |  |  |  |  |  |  | 
CCCCCCNC(=O)C[N+](C)(C)CCCCCCCCCC[N+](C)(C)CC(=O)NCCCCCC.[Br-].[Br-] | 4 | 6 | 4 | > 1000 | 310 | 207 | Active | Active | Active | Active |  |  |  |  |  |  |  |  |  | 
CCCCCCCCCCNC(=O)C[N+](C)(C)CCCCCCCCCC[N+](C)(C)CC(=O)NCCCCCCCCCC.[Br-].[Br-] | 4 | 8 | 4 | 55 |  |  |  |  |  |  |  |  |  |  |  |  |  |  |  | 
CCCCCCCCCC[N+](C)(C)CCCCCCCCCC |  |  |  |  |  |  |  |  |  |  | Active | Active |  |  |  |  |  |  |  | 
CCCCCCCCCCNC(=O)C[N+](C)(C)CCCCCCCCCCCC[N+](C)(C)CC(=O)NCCCCCCCCCC.[Br-].[Br-] | 31 | 500 | 62 | 50 |  |  |  |  |  |  |  |  |  |  |  |  |  |  |  | 
CCCCCCCCCCNC(=O)C[N+](C)(C)CCCC[N+](C)(C)CC(=O)NCCCCCCCCCC.[Br-].[Br-] | 2 | 2 | 2 | 60 | 30 | 30 | Active | Active | Active | Active | 31.2 to 62.5 µg/mL |  | Toxic | Toxic | Toxic | Active | Active | Toxic | Toxic | 
CCCCCCCCCCNC(=O)C[N+](C)(C)CC[N+](C)(C)CC(=O)NCCCCCCCCCC.[Br-].[Br-] | 2 | 4 | 2 | 65 | 32 | 16 | Active | Active | Active | Active |  |  |  |  |  |  |  |  |  | 
CCCCCCCCCCNC(=O)C[N+](C)(C)CCCCCC[N+](C)(C)CC(=O)NCCCCCCCCCC.[Br-].[Br-] | 2 | 2 | 2 | 58 |  |  |  |  |  |  |  |  |  |  |  |  |  |  |  | 
CCCCCCCCNC(=O)C[N+](C)(C)CC[N+](C)(C)CC(=O)NCCCCCCCC.[Br-].[Br-] | 2 | 8 | 3.9 | 350 |  |  |  |  |  |  |  |  |  |  |  |  |  |  |  | 
CCCCCCCCNC(=O)C[N+](C)(C)CCCCCCCC[N+](C)(C)CC(=O)NCCCCCCCC.[Br-].[Br-] | 1 | 2 | 2 | 212 | 182 | 106 | Active | Active | Active | Active |  |  |  | Toxic | Toxic |  |  |  |  | Toxic
CCCCCCCCCCNC(=O)C[N+](C)(C)CCCCCCCC[N+](C)(C)CC(=O)NCCCCCCCCCC.[Br-].[Br-] | 2 | 4 | 2 | 55 |  |  |  |  |  |  |  |  |  |  |  |  |  |  |  | 

— ChEMBL document CHEMBL3860103, “Antibacterial and Antibiofilm Activity of Cationic Small Molecules with Spatial Positioning of Hydrophobicity: An in Vitro and in Vivo Evaluation” (J Med Chem, 2016)
